Reference: ChEMBL document CHEMBL4689842, “EUbOPEN Chemogenomics Library wave 1” (2021)

System: HEK-293T
Experiment: Multiplex assay against HEK293T;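 as to Population Tubulin-Different-Phenotype (%): share of the cells with healthy nuclei that show this phenotype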
Format: toxicity, cell-based
Conditions: human
Procedure, shortened: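 Cells were classed with CellPathfinder machine-learning gating, first as Hoechst high-intensity objects or normal cells, then (normal cells) as healthy, pyknosed or fragmented nuclei, and finally (pyknosed cells) as mitotic or apoptotic. Staining of live cells at seeding used Hoechst33342, BioTracker Green Microtubule Cytoskeleton Dye, MitoTracker Red and Annexin V Alexa Fluor 680, with imaging on a CQ1 microscope at 37°C and 5% CO2 after compound addition. Tubulin, mitochondrial-mass and membrane-permeability phenotypes are per cents of healthy-nucleus cells.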

[1] = 12 h, 1 µM, compound concentration 1 uM, replicate 1
[2] = 12 h, 1 µM, compound concentration 1 uM, replicate 2
[3] = 12 h, 10 µM, compound concentration 10 uM, replicate 1
[4] = 12 h, 10 µM, compound concentration 10 uM, replicate 2
[5] = 24 h, 1 µM, compound concentration 1 uM, replicate 1
[6] = 24 h, 1 µM, compound concentration 1 uM, replicate 2
[7] = 24 h, 10 µM, compound concentration 10 uM, replicate 1
[8] = 24 h, 10 µM, compound concentration 10 uM, replicate 2
[9] = 48 h, 1 µM, compound concentration 1 uM, replicate 1
[10] = 48 h, 1 µM, compound concentration 1 uM, replicate 2
[11] = 48 h, 10 µM, compound concentration 10 uM, replicate 1
[12] = 48 h, 10 µM, compound concentration 10 uM, replicate 2

Cl.O=C(O)c1cc(-c2ccc(C3CCNCC3)cc2)c2ccc(-c3ccc(C(F)(F)F)cc3)cc2c1
Population Apoptotic (%) [1]: 43% | Population Fragmented Nuclei (%) [1]: 17% | Population Healthy Nuclei (%) [1]: 21% | Population Hoechst High Intensity Objects (%) [1]: 19% | Population Membrane Permeable-Phenotype (%) [1]: 0% | Population Mitochondria Different-Phenotype (%) [1]: 76% | Population Mitotic Cells (%) [1]: 56% | Population Normal (%) [1]: 80% | Population Pyknosed Nuclei (%) [1]: 61% | Population Tubulin-Different-Phenotype (%) [1]: 36% | Total Cell Count [1]: 147 | Population Apoptotic (%) [2]: 6% | Population Fragmented Nuclei (%) [2]: 8% | Population Healthy Nuclei (%) [2]: 38% | Population Hoechst High Intensity Objects (%) [2]: 6% | Population Membrane Permeable-Phenotype (%) [2]: 7% | Population Mitochondria Different-Phenotype (%) [2]: 9% | Population Mitotic Cells (%) [2]: 93% | Population Normal (%) [2]: 93% | Population Pyknosed Nuclei (%) [2]: 52% | Population Tubulin-Different-Phenotype (%) [2]: 4% | Total Cell Count [2]: 178 | Population Apoptotic (%) [3]: 62% | Population Fragmented Nuclei (%) [3]: 16% | Population Healthy Nuclei (%) [3]: 20% | Population Hoechst High Intensity Objects (%) [3]: 10% | Population Membrane Permeable-Phenotype (%) [3]: 3% | Population Mitochondria Different-Phenotype (%) [3]: 80% | Population Mitotic Cells (%) [3]: 37% | Population Normal (%) [3]: 89% | Population Pyknosed Nuclei (%) [3]: 62% | Population Tubulin-Different-Phenotype (%) [3]: 49% | Total Cell Count [3]: 305 | Population Apoptotic (%) [4]: 64% | Population Fragmented Nuclei (%) [4]: 8% | Population Healthy Nuclei (%) [4]: 16% | Population Hoechst High Intensity Objects (%) [4]: 16% | Population Membrane Permeable-Phenotype (%) [4]: 20% | Population Mitochondria Different-Phenotype (%) [4]: 66% | Population Mitotic Cells (%) [4]: 35% | Population Normal (%) [4]: 83% | Population Pyknosed Nuclei (%) [4]: 75% | Population Tubulin-Different-Phenotype (%) [4]: 66% | Total Cell Count [4]: 111 | Population Apoptotic (%) [5]: 43% | Population Fragmented Nuclei (%) [5]: 14% | Population Healthy Nuclei (%) [5]: 33% | Population Hoechst High Intensity Objects (%) [5]: 22% | Population Membrane Permeable-Phenotype (%) [5]: 2% | Population Mitochondria Different-Phenotype (%) [5]: 59% | Population Mitotic Cells (%) [5]: 56% | Population Normal (%) [5]: 77% | Population Pyknosed Nuclei (%) [5]: 51% | Population Tubulin-Different-Phenotype (%) [5]: 28% | Total Cell Count [5]: 160 | Population Apoptotic (%) [6]: 9% | Population Fragmented Nuclei (%) [6]: 8% | Population Healthy Nuclei (%) [6]: 72% | Population Hoechst High Intensity Objects (%) [6]: 4% | Population Membrane Permeable-Phenotype (%) [6]: 4% | Population Mitochondria Different-Phenotype (%) [6]: 11% | Population Mitotic Cells (%) [6]: 90% | Population Normal (%) [6]: 95% | Population Pyknosed Nuclei (%) [6]: 19% | Population Tubulin-Different-Phenotype (%) [6]: 9% | Total Cell Count [6]: 236 | Population Apoptotic (%) [7]: 66% | Population Fragmented Nuclei (%) [7]: 20% | Population Healthy Nuclei (%) [7]: 18% | Population Hoechst High Intensity Objects (%) [7]: 16% | Population Membrane Permeable-Phenotype (%) [7]: 4% | Population Mitochondria Different-Phenotype (%) [7]: 78% | Population Mitotic Cells (%) [7]: 34% | Population Normal (%) [7]: 83% | Population Pyknosed Nuclei (%) [7]: 60% | Population Tubulin-Different-Phenotype (%) [7]: 57% | Total Cell Count [7]: 297 | Population Apoptotic (%) [8]: 60% | Population Fragmented Nuclei (%) [8]: 11% | Population Healthy Nuclei (%) [8]: 16% | Population Hoechst High Intensity Objects (%) [8]: 28% | Population Membrane Permeable-Phenotype (%) [8]: 0% | Population Mitochondria Different-Phenotype (%) [8]: 61% | Population Mitotic Cells (%) [8]: 39% | Population Normal (%) [8]: 71% | Population Pyknosed Nuclei (%) [8]: 72% | Population Tubulin-Different-Phenotype (%) [8]: 76% | Total Cell Count [8]: 112 | Population Apoptotic (%) [9]: 38% | Population Fragmented Nuclei (%) [9]: 25% | Population Healthy Nuclei (%) [9]: 27% | Population Hoechst High Intensity Objects (%) [9]: 21% | Population Membrane Permeable-Phenotype (%) [9]: 2% | Population Mitochondria Different-Phenotype (%) [9]: 25% | Population Mitotic Cells (%) [9]: 61% | Population Normal (%) [9]: 78% | Population Pyknosed Nuclei (%) [9]: 47% | Population Tubulin-Different-Phenotype (%) [9]: 19% | Total Cell Count [9]: 166 | Population Apoptotic (%) [10]: 8% | Population Fragmented Nuclei (%) [10]: 4% | Population Healthy Nuclei (%) [10]: 82% | Population Hoechst High Intensity Objects (%) [10]: 2% | Population Membrane Permeable-Phenotype (%) [10]: 4% | Population Mitochondria Different-Phenotype (%) [10]: 1% | Population Mitotic Cells (%) [10]: 92% | Population Normal (%) [10]: 97% | Population Pyknosed Nuclei (%) [10]: 13% | Population Tubulin-Different-Phenotype (%) [10]: 9% | Total Cell Count [10]: 390 | Population Apoptotic (%) [11]: 60% | Population Fragmented Nuclei (%) [11]: 34% | Population Healthy Nuclei (%) [11]: 7% | Population Hoechst High Intensity Objects (%) [11]: 21% | Population Membrane Permeable-Phenotype (%) [11]: 0% | Population Mitochondria Different-Phenotype (%) [11]: 89% | Population Mitotic Cells (%) [11]: 39% | Population Normal (%) [11]: 78% | Population Pyknosed Nuclei (%) [11]: 58% | Population Tubulin-Different-Phenotype (%) [11]: 78% | Total Cell Count [11]: 314 | Population Apoptotic (%) [12]: 40% | Population Fragmented Nuclei (%) [12]: 13% | Population Healthy Nuclei (%) [12]: 23% | Population Hoechst High Intensity Objects (%) [12]: 27% | Population Membrane Permeable-Phenotype (%) [12]: 20% | Population Mitochondria Different-Phenotype (%) [12]: 30% | Population Mitotic Cells (%) [12]: 59% | Population Normal (%) [12]: 72% | Population Pyknosed Nuclei (%) [12]: 62% | Population Tubulin-Different-Phenotype (%) [12]: 95% | Total Cell Count [12]: 119
